pEC50: −log10 of the molar value. Where two headings read alike, the source gives them in different places.
What was measured:
ISRE-bla THP-1 cells = test: ISRE-bla THP-1 FRET reporter assay for prolonged IFN-α induced ISRE activation; assay type: cell-based, human
THP-1 cells = test: MTT cell viability assay; assay type: cell-based, human; settings: for relative viability (MTT): 5 μM compound, overnight, relative to vehicle control (0.5% DMSO)
How it was run: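 THP-1 cells in 96-well plates were exposed to test compound at 5 μM for 18 h. MTT (0.5 mg/ml in assay media) was then added for 4–6 h. Cells were lysed overnight in 15% w/v SDS with 0.12% v/v 12N HCl. Absorbance was read at 570 nm against a 650 nm reference and expressed relative to vehicle (0.5% DMSO) wells.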

[1] = system: murine bone marrow derived dendritic cells; assay type: cell-based, mouse; settings: 5 μM compound in presence of IFN-α, compared to IFN-α alone
human THP-1 cells = test: q-PCR of ISG15 and ISG56 gene expression in THP-1 cells; assay type: cell-based; settings: 1 μM compound, 1000 U/mL IFN-α, 8 h, compared to vehicle
ISG15 in THP-1 cells = test: Immunoblot of IFN-α induced ISG15 protein expression; assay type: cell-based, human; settings: 24 h
[2] = system: STAT1 phosphorylation in THP-1 cells; test: Immunoblot of STAT1 phosphorylation after IFN-α; assay type: cell-based, human; settings: 1 μM compound pre-treatment 12 h, then IFN-α

Compound | FRET ratio in the absence of exogenous interferon (ISRE-bla THP-1 cells; no IFN-α, even at higher concentrations of the compounds) | pEC50 (ISRE-bla THP-1 cells; read-out: relative EC50 (ISRE activity), with 100 U/mL IFN, 16 h) | relative viability (MTT) (THP-1 cells) | % relative viability, dose response cytotoxicity (THP-1 cells; absence of IFN-α, dose response starting with 50 μM) | mRNA expression of Isg56, Isg15, Ifi2712a, Irf7, Ifi16 [1] | mRNA expression of Isg56, Isg15, Ifi2712a, Irf7, Ifi16 ([1]; listed as KX2–391) | increase in gene expression for both ISG15 and ISG56 (human THP-1 cells) | levels of IFN-α induced ISG15 protein (ISG15 in THP-1 cells; 1 μM compound with IFN-α) | amounts of ISG15 protein without IFN-α (ISG15 in THP-1 cells; compound alone) | level of p-STAT1 after 30 minutes ([2]; 30 minutes) | level of p-STAT1 at 6 h post stimulation ([2]; 6 h) | relative viability (MTT) (THP-1 cells; 5 µM) | relative viability (MTT) (THP-1 cells; listed as Belinostat, 5 µM)
O=C(Cc1ccc(-c2ccc(OCCN3CCOCC3)cc2)cn1)NCc1ccccc1 [Compound 24, KX2–391] | no increase | 5.78 | without significant toxicity | > 75% | significantly increased | increased | ~2 fold | increased | did not increase | elevated | minimal residual effect |  | 
O=C(/C=C/c1cccc(S(=O)(=O)Nc2ccccc2)c1)NO [Compound 26, belinostat] |  |  |  |  |  |  |  |  |  |  |  | toxic | relatively toxic
